Active and inactive are the calls of the source. The rule behind the calls is not given here.

For one assay, the target named is T1, Polyunsaturated fatty acid 5-lipoxygenase (Homo sapiens) (UniProt P09917).
T1 sequence (whole entry): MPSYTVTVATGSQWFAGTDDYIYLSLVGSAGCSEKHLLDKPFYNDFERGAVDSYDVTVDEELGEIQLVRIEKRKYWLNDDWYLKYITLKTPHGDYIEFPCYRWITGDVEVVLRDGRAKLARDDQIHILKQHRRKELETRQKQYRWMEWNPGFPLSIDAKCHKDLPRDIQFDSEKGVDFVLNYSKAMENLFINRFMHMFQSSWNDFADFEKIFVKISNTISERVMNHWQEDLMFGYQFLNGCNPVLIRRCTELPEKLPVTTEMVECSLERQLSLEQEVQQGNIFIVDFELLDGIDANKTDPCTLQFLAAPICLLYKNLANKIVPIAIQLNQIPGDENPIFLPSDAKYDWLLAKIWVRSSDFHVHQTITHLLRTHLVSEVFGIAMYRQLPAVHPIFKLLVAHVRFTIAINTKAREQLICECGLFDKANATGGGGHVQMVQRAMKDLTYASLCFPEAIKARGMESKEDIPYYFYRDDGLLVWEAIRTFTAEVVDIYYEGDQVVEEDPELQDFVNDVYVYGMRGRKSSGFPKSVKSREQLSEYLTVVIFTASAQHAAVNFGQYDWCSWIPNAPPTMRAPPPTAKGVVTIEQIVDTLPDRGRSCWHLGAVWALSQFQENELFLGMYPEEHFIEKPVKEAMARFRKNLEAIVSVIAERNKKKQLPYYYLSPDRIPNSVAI
Description: Inhibition of 5-LO in human PMNL cells at 10 uM relative to control. The assay is classed as cell-based. More on the design: scale not given: the % may be the effect or the level left. Put shortly: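 Freshly isolated human PMNL from leukocyte concentrates of healthy donors, 5 × 10⁶ cells/mL in PBS pH 7.4 with 1 mg/mL glucose and 1 mM CaCl₂. Preincubated with compound 15 min at RT, then stimulated with 2.5 µM A23187 plus 20 µM AA for 10 min at 37 °C. Stopped with methanol; LTB₄, its all-trans isomers and 5-H(P)ETE quantified by HPLC with PGB₁ internal standard.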
For the compound `CCCCCCC(Sc1nc(Cl)cc(NCCc2ccccc2)n1)C(=O)O` (stereo not given), the Activity was 16.1%.

In a further assay the target is T2, Prostaglandin G/H synthase 1 (Ovis aries) (UniProt P05979).
T2 sequence (whole entry): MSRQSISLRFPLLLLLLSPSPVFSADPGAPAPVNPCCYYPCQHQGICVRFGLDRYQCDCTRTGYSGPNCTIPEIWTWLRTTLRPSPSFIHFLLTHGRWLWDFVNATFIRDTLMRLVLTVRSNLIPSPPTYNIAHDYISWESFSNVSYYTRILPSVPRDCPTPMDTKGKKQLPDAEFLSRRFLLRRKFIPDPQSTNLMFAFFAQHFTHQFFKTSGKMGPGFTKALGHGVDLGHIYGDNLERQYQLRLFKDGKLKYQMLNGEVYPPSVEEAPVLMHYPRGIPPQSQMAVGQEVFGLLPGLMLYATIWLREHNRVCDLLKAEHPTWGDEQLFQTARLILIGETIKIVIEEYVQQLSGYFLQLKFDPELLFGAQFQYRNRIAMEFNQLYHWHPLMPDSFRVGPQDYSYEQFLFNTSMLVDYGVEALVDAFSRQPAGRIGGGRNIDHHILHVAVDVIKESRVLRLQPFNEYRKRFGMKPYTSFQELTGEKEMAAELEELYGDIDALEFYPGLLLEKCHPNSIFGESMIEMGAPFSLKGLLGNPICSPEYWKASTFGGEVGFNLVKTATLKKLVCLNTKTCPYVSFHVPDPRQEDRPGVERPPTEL
Description: Inhibition of ovine COX1 assessed as remaining activity at 10 uM relative to control. The gist of the method: (§1)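 Ovine COX-1 (50 units) or human recombinant COX-2 (20 units) in 100 mM Tris pH 8 with 5 mM glutathione, 5 µM hemoglobin and 100 µM EDTA. Compound preincubation 5 min at 4 °C, then prewarming 60 s at 37 °C. AA added at 5 µM for COX-1 or 2 µM for COX-2, reacted 5 min at 37 °C. 12-HHT extracted and quantified by HPLC. Mean ± SE, n = 3.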
As to `CCCCCCC(Sc1nc(Cl)cc(Nc2cccc(C)c2C)n1)C(=O)O` (stereo not given), the Activity came to 75.2%.

The target of another assay is T3, Prostaglandin E synthase (Homo sapiens) (UniProt O14684).
T3 sequence (whole entry): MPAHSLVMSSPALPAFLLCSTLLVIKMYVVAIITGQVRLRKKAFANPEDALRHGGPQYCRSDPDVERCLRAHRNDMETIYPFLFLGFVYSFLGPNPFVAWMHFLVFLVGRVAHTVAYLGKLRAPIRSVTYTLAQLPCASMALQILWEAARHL
Description: Inhibition of PGES1 in human A549 cell microsome assessed as PGE2 formation at 10 uM by cell-free assay relative to control. More on the design: scale not given: the % may be the effect or the level left. Put shortly: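 Microsomes from A549 cells grown with IL-1β (1 ng/mL, 72 h), diluted in 0.1 M potassium phosphate pH 7.4 with 2.5 mM glutathione. Compound or DMSO added 15 min before PGH₂ (20 µM final). Reaction ran 1 min at 4 °C and was stopped with FeCl₂/citric acid. PGE₂ isolated by C18 SPE, then RP-HPLC with UV at 195 nm against 11β-PGE₂ internal standard.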
`CCCCCCC(Sc1nc(Cl)cc(NCc2ccc3ncccc3c2)n1)C(=O)O` (stereo not given): the Activity was 85.7%.

For `CCCCC(Sc1nc(Cl)cc(Nc2cccc(C)c2C)n1)C(=O)O` (stereo not given), the result was inactive.

As for `CCCCCCC(Sc1nc(Cl)cc(Nc2cccc(C)c2C)n1)C(=O)O` (stereo not given), the Activity came out at 31.9%.

`CCCCCCC(Sc1nc(Cl)cc(Nc2cccc(C)c2C)n1)C(=O)OCC` (stereo not given): the result was inactive.

`Cc1cccc(Nc2cc(Cl)nc(SC(C)C(=O)O)n2)c1C` (stereo not given): the result was inactive.

On to `Cc1cccc(Nc2cc(Cl)nc(SC(C)(C)C(=O)O)n2)c1C`, for which the Activity was determined as 83.8%.

`CCCCCCC(Sc1nc(Cl)cc(Oc2ccc3ncccc3c2)n1)C(=O)O` (stereo not given): the Activity was found to be 67.4%.

Regarding `CCCCCCC(Sc1nc(Cl)cc(Nc2ccc3ncccc3c2)n1)C(=O)O` (stereo not given), the Activity was 59%.

Regarding `CC(=O)N(O)C/C=C/c1cccc(Oc2ccccc2)c1`, the result was inactive.

With `Cc1cccc(Nc2cc(Cl)nc(SC(C(=O)O)c3ccccc3)n2)c1C` (stereo not given), the Activity came out at 74.6%.

`CCCCCCC(Sc1nc(Cl)cc(NCCc2ccccc2)n1)C(=O)O` (stereo not given): the Activity was 70%.

Consider `Cc1cccc(Nc2cc(Cl)nc(SCC(=O)O)n2)c1C` [PIRINIXIC ACID], for which the result was inactive.

In another assay the target is T4, Prostaglandin G/H synthase 1 (Ovis aries, UniProt P05979).
T4 sequence (P05979 whole entry): T2 sequence (whole entry)
The experiment in a line: Inhibition of ovine COX1. Put shortly: as §1
As a reminder, the IC50 is the concentration at which inhibition is half-maximal. With `CCCCCCC(Sc1nc(Cl)cc(NCc2ccc3ncccc3c2)n1)C(=O)O` (stereo not given), the IC50 was over 10 µM.

In turn, `CCCCC(Sc1nc(Cl)cc(Nc2cccc(C)c2C)n1)C(=O)O` (stereo not given) gave an IC50 of over 10 µM.

Take `CCCCCCC(Sc1nc(Cl)cc(Nc2cccc(C)c2C)n1)C(=O)O` (stereo not given): the IC50 is over 10 µM.

In the case of `CCCCCCC(Sc1nc(Cl)cc(Nc2cccc(C)c2C)n1)C(=O)OCC` (stereo not given), the IC50 was over 10 µM.

Compound `Cc1cccc(Nc2cc(Cl)nc(SC(C)C(=O)O)n2)c1C` (stereo not given) showed an IC50 of over 10 µM.

Compound `Cc1cccc(Nc2cc(Cl)nc(SC(C)(C)C(=O)O)n2)c1C` came in with an IC50 of over 10 µM.

Compound `CCCCCCC(Sc1nc(Cl)cc(Oc2ccc3ncccc3c2)n1)C(=O)O` (stereo not given) yielded a half-maximal inhibitory concentration (IC50) of over 10 µM.

In turn, `CCCCCCC(Sc1nc(Cl)cc(Nc2ccc3ncccc3c2)n1)C(=O)O` (stereo not given) showed an IC50 of over 10 µM.

Turning to `CC(=O)N(O)C/C=C/c1cccc(Oc2ccccc2)c1`, the IC50 was over 10 µM.

Take `Cc1cccc(Nc2cc(Cl)nc(SC(C(=O)O)c3ccccc3)n2)c1C` (stereo not given): the IC50 was over 10 µM.

`CCCCCCC(Sc1nc(Cl)cc(NCCc2ccccc2)n1)C(=O)O` (stereo not given) had an IC50 of over 10 µM.

`Cc1cccc(Nc2cc(Cl)nc(SCC(=O)O)n2)c1C` [PIRINIXIC ACID] displayed an IC50 of over 10 µM.

Another assay concerns the target T5, Prostaglandin G/H synthase 2 (Homo sapiens) (UniProt P35354).
T5 sequence (whole entry): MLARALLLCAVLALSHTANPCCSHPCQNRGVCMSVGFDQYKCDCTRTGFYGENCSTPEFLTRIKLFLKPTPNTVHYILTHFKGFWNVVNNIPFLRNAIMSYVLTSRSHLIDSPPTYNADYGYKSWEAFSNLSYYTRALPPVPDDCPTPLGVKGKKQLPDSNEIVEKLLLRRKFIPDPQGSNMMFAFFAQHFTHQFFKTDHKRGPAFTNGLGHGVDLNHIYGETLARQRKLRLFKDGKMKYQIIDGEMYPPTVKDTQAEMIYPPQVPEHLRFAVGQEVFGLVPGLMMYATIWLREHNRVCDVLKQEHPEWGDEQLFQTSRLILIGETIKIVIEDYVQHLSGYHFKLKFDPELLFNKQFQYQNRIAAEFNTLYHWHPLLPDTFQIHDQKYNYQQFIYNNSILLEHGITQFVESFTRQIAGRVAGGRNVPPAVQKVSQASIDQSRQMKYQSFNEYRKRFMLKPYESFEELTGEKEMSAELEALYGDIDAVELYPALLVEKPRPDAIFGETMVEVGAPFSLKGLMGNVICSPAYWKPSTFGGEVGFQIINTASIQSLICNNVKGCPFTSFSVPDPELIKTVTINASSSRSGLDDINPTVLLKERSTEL
The experiment in a line: Inhibition of human recombinant COX2 assessed as remaining activity at 10 uM relative to control. Put shortly:
as §1
Regarding `CCCCCCC(Sc1nc(Cl)cc(Nc2cccc(C)c2C)n1)C(=O)O` (stereo not given), the Activity came out at 62%.

The next assay deals with T6, Polyunsaturated fatty acid 5-lipoxygenase (Homo sapiens, UniProt P09917).
T6 sequence (P09917 whole entry): T1 sequence (whole entry)
The experiment in a line: Inhibition of human recombinant 5-LO expressed in Escherichia coli by cell-free assay. The gist of the method:
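Human 5-LO expressed in E. coli MV1190 (pT3-5LO) at 27 °C, partially purified from the 100000g lysate supernatant. Held in PBS pH 7.4 with 1 mM EDTA and 1 mM ATP with compound for 10 min at 4 °C, warmed 30 s at 37 °C, then started with 2 mM CaCl₂ plus 20 µM AA. After 10 min at 37 °C, stopped with cold methanol; products measured by HPLC.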
Take `CCCCCCC(Sc1nc(Cl)cc(Nc2cccc(C)c2C)n1)C(=O)O` (stereo not given): the IC50 was found to be 6.5 µM.

A further assay has as its target T7, Prostaglandin G/H synthase 2 (Homo sapiens, UniProt P35354).
T7 sequence (P35354 whole entry): T5 sequence (whole entry)
Description: Inhibition of human recombinant COX2. Put shortly:
as §1
`CCCCCCC(Sc1nc(Cl)cc(NCc2ccc3ncccc3c2)n1)C(=O)O` (stereo not given): the IC50 is over 10 µM.

`CCCCC(Sc1nc(Cl)cc(Nc2cccc(C)c2C)n1)C(=O)O` (stereo not given): the IC50 was over 10 µM.

With `CCCCCCC(Sc1nc(Cl)cc(Nc2cccc(C)c2C)n1)C(=O)O` (stereo not given), the IC50 is over 10 µM.

`CCCCCCC(Sc1nc(Cl)cc(Nc2cccc(C)c2C)n1)C(=O)OCC` (stereo not given): the IC50 was over 10 µM.

On to `Cc1cccc(Nc2cc(Cl)nc(SC(C)C(=O)O)n2)c1C` (stereo not given), for which the IC50 was over 10 µM.

With `Cc1cccc(Nc2cc(Cl)nc(SC(C)(C)C(=O)O)n2)c1C`, the half-maximal inhibitory concentration (IC50) is over 10 µM.

For `CCCCCCC(Sc1nc(Cl)cc(Oc2ccc3ncccc3c2)n1)C(=O)O` (stereo not given), the IC50 was over 10 µM.

With `CCCCCCC(Sc1nc(Cl)cc(Nc2ccc3ncccc3c2)n1)C(=O)O` (stereo not given), the IC50 is over 10 µM.

As to `CC(=O)N(O)C/C=C/c1cccc(Oc2ccccc2)c1`, the IC50 was over 10 µM.

Consider `Cc1cccc(Nc2cc(Cl)nc(SC(C(=O)O)c3ccccc3)n2)c1C` (stereo not given), for which the IC50 was over 10 µM.

As to `CCCCCCC(Sc1nc(Cl)cc(NCCc2ccccc2)n1)C(=O)O` (stereo not given), the IC50 is over 10 µM.

For `Cc1cccc(Nc2cc(Cl)nc(SCC(=O)O)n2)c1C` [PIRINIXIC ACID], the IC50 was over 10 µM.

For the origin of these results see ChEMBL document CHEMBL1151733, “Pirinixic acid derivatives as novel dual inhibitors of microsomal prostaglandin E2 synthase-1 and 5-lipoxygenase” (J Med Chem, 2008).
